Assay results taken from ChEMBL document CHEMBL1145129, “Design, synthesis, and anticancer properties of 4,4'-dihydroxybenzophenone-2,4-dinitrophenylhydrazone and analogues” (J Med Chem, 2003).
Values after ≈ are worked out from the molar mass of the structure shown.

How the values were obtained:
[1] = In vitro cytotoxicity in KM 12 C cell line; assay type: functional; details: Homo sapiens, KM12C
Summary of the method: (§1)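 Established tumor lines kept in RPMI-1640 with 10% fetal calf serum and penicillin/streptomycin at 36 °C, 10% CO₂. Seeded 2000–3000 cells/well; hydrazone-containing medium added after 18 h, then 36 h further culture. Viable cells read by MTT absorbance at 570 nm; cytostasis (%) = (1 − A_treated/A_control) × 100.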

[2] = In vitro cytotoxicity in KM 12L4 cell line; assay type: functional, cell-based; details: Homo sapiens; summary of the method: as §1
MDA-MB-435 = experiment: In vitro cytotoxicity in MDA-MB-435 cell line; assay type: functional, cell-based; details: Homo sapiens; summary of the method: as §1
[3] = In vitro cytotoxicity in SN 12 PM6 cell line; assay type: functional, cell-based; details: Homo sapiens; summary of the method: as §1
[4] = In vitro cytotoxicity in KM 12 SM cell line; assay type: functional; details: Homo sapiens, KM12
Summary of the method: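 Established lines kept in RPMI-1640 with 10% fetal calf serum and penicillin/streptomycin at 36 °C, 10% CO₂. Cells seeded at 2000–3000 cells/well, hydrazones added at several concentrations after 18 h, and exposed a further 36 h. Viable cells read by MTT absorbance at 570 nm; cytostasis (%) = (1 − A/B)×100 against untreated control.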

Melanoma tumor cell line [5] = experiment: In vitro cytotoxicity against Human melanoma tumor cells; Not available.; assay type: functional, cell-based
Summary of the method: (§2)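 Fresh surgical human tumor specimens minced to ≤0.1 mm fragments in RPMI-1640 with 10% FBS, streptomycin and penicillin (10⁶–10⁸ cells/mL), explanted into slide flasks. Exposed 24 h at 37 °C, 5% CO₂, to test agent 0.1–20 μg/mL (≥5 doses over 3 logs), in duplicate. Washed, recultured 7–14 days, fixed, HPF cell counts vs control; IC50 (SD) from percent growth.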

[6] = In vitro cytotoxicity in MDA-MB-435/lung met cell line; assay type: functional; details: Homo sapiens; summary of the method: as §1
Homo sapiens [7] = organism: Homo sapiens; experiment: In vitro cytotoxicity against Human lung tumor cells.; assay type: functional; summary of the method: as §2
Colon carcinoma cell = experiment: In vitro cytotoxicity was tested in human colon tumor cells; assay type: functional, cell-based; summary of the method: as §2
[8] = In vitro cytotoxicity in K 1735 M2 cell line; assay type: functional
[9] = In vitro cytotoxicity in Human breast tumor cells; assay type: functional, cell-based; summary of the method: as §2
[10] = In vitro cytotoxicity in FDCP-1 cell line; details: Mus musculus, FDC-P1
[11] = In vitro cytotoxicity in B 16 F10 cell line; details: Mus musculus, B16-F10
Homo sapiens [12] = organism: Homo sapiens; experiment: In vitro cytotoxicity against Human lung tumor cells; Not available.; assay type: functional; summary of the method: as §2
[13] = tested on: breast cancer cells (Homo sapiens); experiment: In vitro cytotoxicity in Human breast tumor cells
Melanoma tumor cell line [14] = experiment: In vitro cytotoxicity against Human melanoma tumor cells.; assay type: functional, cell-based; summary of the method: as §2
Homo sapiens [15] = organism: Homo sapiens; experiment: In vitro cytotoxicity in Human ovary tumor cells; assay type: functional; details: Female gonad; summary of the method: as §2

With `O=[N+]([O-])c1ccc(/N=N/c2c3cccc(O)c3c(O)c3c(O)cccc23)c([N+](=O)[O-])c1` the IC50 [1] was 0.03 µg/mL (≈ 0.0714 µM), the IC50 [2] was 0.02 µg/mL (≈ 0.0476 µM) and the IC50 (MDA-MB-435) was 0.02 µg/mL (≈ 0.0476 µM). For the same compound, the IC50 [3] was 0.03 µg/mL (≈ 0.0714 µM), the IC50 [4] was 0.05 µg/mL (≈ 0.119 µM) and the IC50 (Melanoma tumor cell line [5]) was “Not Active”. The IC50 [6] was 0.03 µg/mL (≈ 0.0714 µM), the IC50 (Homo sapiens [7]) was 0.12 µg/mL (≈ 0.285 µM) and the IC50 (Colon carcinoma cell) was 0.03 µg/mL (≈ 0.0714 µM). The IC50 [8] was 0.02 µg/mL (≈ 0.0476 µM) and the IC50 [9] was 0.03 µg/mL (≈ 0.0714 µM).

Work on `COc1ccc2c(=NNc3ccc([N+](=O)[O-])cc3[N+](=O)[O-])c3ccc(OC)cc3oc2c1` yielded an IC50 [10] of 0.95 µg/mL (≈ 2.18 µM), an IC50 [11] of 0.44 µg/mL (≈ 1.01 µM) and an IC50 [2] of 1.57 µg/mL (≈ 3.6 µM). The IC50 (MDA-MB-435) was 0.41 µg/mL (≈ 0.94 µM), the IC50 [3] was 0.62 µg/mL (≈ 1.42 µM) and the IC50 (Melanoma tumor cell line [5]) was “Not Active”. For the same compound, the IC50 (Homo sapiens [12]) was “Not Active”, the IC50 [8] was 0.64 µg/mL (≈ 1.47 µM) and the IC50 [9] was over 5 µg/mL.

In the case of `O=[N+]([O-])c1ccc(N/N=C(\c2ccc(O)cc2)c2ccc(Cl)cc2)c([N+](=O)[O-])c1`, the IC50 (Melanoma tumor cell line [5]) is reported as “Not Active”, the IC50 [13] is reported as 8.7 µg/mL (≈ 21.1 µM) and the IC50 (Homo sapiens [12]) is reported as “Not Active”. The IC50 (Colon carcinoma cell) was over 10 µg/mL.

For `O=[N+]([O-])c1ccc(NN=C(c2ccccc2O)c2ccccc2O)c([N+](=O)[O-])c1`, the IC50 (Melanoma tumor cell line [14]) was over 5 µg/mL, the IC50 [13] was 4.7 µg/mL (≈ 11.9 µM) and the IC50 (Homo sapiens [7]) was 6 µg/mL (≈ 15.2 µM). For the same compound, the IC50 (Colon carcinoma cell) was 8 µg/mL (≈ 20.3 µM) and the IC50 (Homo sapiens [15]) was 5 µg/mL (≈ 12.7 µM).

In the case of `O=[N+]([O-])c1ccc(NN=C(c2ccc(O)cc2O)c2ccc(O)cc2O)c([N+](=O)[O-])c1`, the IC50 (Melanoma tumor cell line [5]) is reported as “Not Active”, the IC50 [13] is reported as over 10 µg/mL and the IC50 (Homo sapiens [7]) is reported as over 5 µg/mL. For the same compound, the IC50 (Colon carcinoma cell) was over 5 µg/mL and the IC50 (Homo sapiens [15]) was 0.03 µg/mL (≈ 0.0704 µM).

With `C=CCOc1cccc2c(/N=N/c3ccc([N+](=O)[O-])cc3[N+](=O)[O-])c3cccc(OC(C)=O)c3c(O)c12` the IC50 (Melanoma tumor cell line [5]) was “Not Active”, the IC50 (Homo sapiens [7]) was 0.07 µg/mL (≈ 0.139 µM) and the IC50 (Colon carcinoma cell) was 0.08 µg/mL (≈ 0.159 µM). It also gave an IC50 [9] of 0.1 µg/mL (≈ 0.199 µM).

For `O=[N+]([O-])c1ccc(/N=N/c2c3ccccc3c(O)c3c(O)c4ccccc4cc23)c([N+](=O)[O-])c1`, the IC50 (Melanoma tumor cell line [5]) was “Not Active”, the IC50 (Homo sapiens [7]) was 0.1 µg/mL (≈ 0.22 µM) and the IC50 [9] was 0.3 µg/mL (≈ 0.66 µM).

Compound `Oc1ccc(C(=NNc2ccccc2)c2ccc(O)cc2)cc1` has an IC50 (Melanoma tumor cell line [14]) of 7 µg/mL (≈ 23 µM), an IC50 [13] of over 5 µg/mL and an IC50 (Homo sapiens [7]) of over 10 µg/mL. For the same compound, the IC50 (Colon carcinoma cell) was over 5 µg/mL and the IC50 (Homo sapiens [15]) was 6.2 µg/mL (≈ 20.4 µM).

With `Cc1ccc(NN=C(c2ccc(O)cc2)c2ccc(O)cc2)c(C)c1` the IC50 (Melanoma tumor cell line [5]) was “Not Active”, the IC50 [13] was 10 µg/mL (≈ 30.1 µM) and the IC50 (Homo sapiens [12]) was “Not Active”.
